Compound activity deposited in PubChem BioAssay by several laboratories.
An excerpt weighted towards active compounds, which were near 12% of everything screened.
b-catenin transl – beta-catenin nuclear translocation modulation; HeLa beta-catenin nuclear translocation, immunofluorescence imaging; 0.3% of 190,000 active; AID 1665; nuclear translocation activity, % at 5 µM;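 active means nuclear translocation activity above 50% at 5 µM, with a well cell count of 50 or more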;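 further: per-cell ratio of nuclear to cytoplasmic median beta-catenin stain intensity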
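Test system: HeLa cells, endogenous beta-catenin; Compound: single 5 µM dose plus 0.02–20 µM confirmation series; Times: compound exposure 24 h at 37°C; Signal: fluorescence imaging of beta-catenin antibody stain plus DAPI; Read-out: % activation, nuclear-to-cytoplasmic median beta-catenin signal ratio per cell.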
CHOP inhibitor – CHOP inhibition in unfolded protein response; inhibition, % at 10 µM; 3.8% of 220,000 active; CHO-K1 CHOP-promoter luciferase, tunicamycin-induced, 15-18 h;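 active means compounds that reduced the stress-induced luciferase reporter signal by more than about 70% of percent inhibition, limit read from the data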
Lmaj promast – reduces viability of Leishmania major promastigotes. inhibition, % at 10 µM. resazurin fluorescence viability. AID 1063. 9% of 200,000 active; in the data active means inhibition above about 50%;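 further: promastigotes grown with compound for 44 hours at 28 °C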
Autophagy mod – autophagy modulation, high-content screen; MEF GFP-LC3 puncta imaging; test concentration mostly 10 µM; calls only at 10 µM (by protocol); 0.98% of 190,000 active; AID 463193;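 active means percentage of spot-positive cells more than 3 SD above its plate mean, without a fluorescence outlier flag or 80% toxicity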
Dynein cargo inh – dynein cargo transport inhibition | 3617.4 mouse cells, GR-EGFP nuclear translocation imaging; test concentration mostly 20 µM; stimulated with dexamethasone, 1 µM; stronger effect = lower value | z-score, hits read low | 0.47% of 220,000 active | AID 1381;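 active means plate z-score of nuclear minus cytoplasmic receptor signal below a set negative limit, without overly bright fluorescence or cell loss, cut at about -3.5 in these data, passing the limit was not always enough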;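 further: z-score of nuclear minus cytoplasmic ring GR-EGFP intensity difference per well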
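Also added: dexamethasone, 1.0 µM final. Medium: tet-free, stripped-serum medium. Detection: fixed, Hoechst-stained cells imaged at 10x for EGFP. Read-out: nuclear-to-cytoplasmic GR-EGFP distribution per well. Times: induction 48 h, compound 1 h, agonist 30 min.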
MT stabilize HCS – microtubule stabilization, imaging screen. HeLa tubulin immunostaining HCS, 24 h; share of cells brighter than vehicle mean+2SD. % tubulin-high responders, % at 10 µM. 0.83% of 200,000 active;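 active means plate Z-score above 3 for both tubulin-high and condensed-nucleus cell shares, with cell loss under 80%, at 10 µM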;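 further: anti alpha tubulin signal scored within the nucleus-defined area of each cell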
A number is an active result; n = inactive; x = no result given; + = active, no number.

SMILES	b-catenin transl	CHOP inhibitor	Lmaj promast	Autophagy mod	Dynein cargo inh	MT stabilize HCS
COc1ccc(N=Cc2c(O)n(-c3ccc(OC)cc3)c(=O)c3ccccc23)cc1	x	72	n	n	n	n
COc1ccc(C(=O)NCc2nnc(SCC(=O)Nc3nc4ccccc4s3)o2)cc1OC	n	n	n	n	n	n
N#Cc1ccc(C(=O)Nc2nnc(-c3cccs3)o2)cc1	n	n	98	n	n	n
CCOC(=O)c1cnc2ccc(OCC)cc2c1NCc1cccnc1	n	n	65.3	n	n	n
O=C(CSc1nc(-c2ccccc2)c(-c2ccccc2)[nH]1)NCCN1C(=O)CSC1=O	n	n	n	n	n	18.9
COc1ccc(OC)c(NC(=O)c2cc3ccccc3o2)c1	x	n	n	n	n	n
N#Cc1c(-c2ccc(F)cc2)cc(-c2cccnc2)nc1N	n	88	n	n	n	n
O=C(COC(=O)CCCN1C(=O)c2ccccc2C1=O)Nc1cc(Cl)cc(Cl)c1	n	n	n	n	n	n
CCOC(=O)CC1C(=O)NCCN1C1CCCC1 (stereo not given)	n	n	n	n	n	n
Cc1cccc(N2CCN(C(=O)CSc3ccsc3[N+](=O)[O-])CC2C)c1 (stereo not given)	x	n	64	n	n	n
CCN1C(=O)C(CC(=O)Nc2ccc(OC)cc2)N(CCCN2CCN(c3ccc(OC)cc3)CC2)C1=S (stereo not given)	x	n	72.2	n	n	n
CC(/C=C1\SC(=S)N(CC(=O)O)C1=O)=C\c1ccccc1	n	n	x	x	n	x
CCC(C)(C(=O)NC1CCCC1)N(C(=O)c1ccccn1)c1ccc(C)cc1 (stereo not given)	n	n	n	n	n	n
CCOC(=O)CCc1c(C)nc(SCCCn2c(=O)[nH]c3ccccc32)c(C#N)c1C	n	83	n	n	n	n
CC1(C)Cc2nc3sc4c(N(CCO)CCO)ncnc4c3cc2CO1	x	n	n	n	n	n
CC(=O)c1c(C)[nH]c(C(=O)OCC(=O)Nc2ccc(Cl)cc2[N+](=O)[O-])c1C	n	n	n	n	n	n
Cc1cccc(NC(=O)CN2C(=O)S/C(=C\C(=O)Nc3ccc(Cl)cc3)C2=O)c1	n	n	54	n	n	n
O=c1cc(O)nc(-c2ccc(Cl)cc2)s1	n	n	n	n	n	n
CCCC(=O)Nc1ccc(Nc2ccccc2)cc1	n	n	64	n	n	n
O=C(Nc1ccc(N2CCN(C(=O)c3ccc(Cl)cc3)CC2)cc1)c1ccc(Br)o1	x	77	n	n	n	n
Cc1c(C(=O)Nc2ccc(F)cc2)oc2ccc(S(=O)(=O)N3CCC4(CC3)OCCO4)cc12	n	71	n	n	n	n
CC(=O)c1ccc(NC(=O)Nc2ccc3c(c2)nc(C)n3C)cc1	n	n	n	+	n	n
COc1ccc(C2N(S(=O)(=O)c3ccc(C)cc3)CCN2S(=O)(=O)c2ccc(C)cc2)cc1	x	n	66	n	n	n
Nc1nc(Br)c2c(F)cccc2c1-c1ccccc1	x	n	n	n	n	n
Cn1c(CNC(=O)c2ccc(F)cc2)nc2ccccc21	n	n	n	n	n	n
SMILES	b-catenin transl	CHOP inhibitor	Lmaj promast	Autophagy mod	Dynein cargo inh	MT stabilize HCS
COc1ccc(-c2nnc(SCC(=O)Nc3ccc(Cl)cc3)n2C)cc1	n	n	n	n	n	n
COc1ccc(OC)c(N2C(N)=C(C#N)C(c3ccc(OC)c(O)c3)C3=C2CC(C)(C)CC3=O)c1 (stereo not given)	n	n	x	x	n	x
COc1ccc(S(=O)(=O)NC2CCCCC2)c(C)c1C	n	n	n	n	n	n
O=C(Cc1ccc(Cl)cc1)c1c[nH]c(C(=O)NCCCN2CCOCC2)c1	n	n	n	n	n	n
CC(C)C(NC(=O)C12CC3CC(CC(C3)C1)C2)C(=O)O (stereo not given)	n	n	52	n	n	n
Cc1ccccc1C(=O)N1CCC(C(=O)Nc2ccc3c(c2)OCO3)CC1	n	n	n	n	n	n
